Test results: ChEMBL document CHEMBL2057186, “Application of the bicyclo[1.1.1]pentane motif as a nonclassical phenyl ring bioisostere in the design of a potent and orally active γ-secretase inhibitor” (J Med Chem, 2012)
≈ marks a conversion by molar mass, not a printed value.

How the values were obtained:
Gamma-secretase = assay: Inhibition of gamma secretase-mediated amyloid beta42 production in human H4 cells expressing human wild-type APP
[1] = Apparent permeability from apical to basal side of dog RRCK cells; type: ADME, cell-based, Canis lupus familiaris, MDCKII-LE; settings: for Papp A→B: MDCK
How it was run: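 Absorptive (A to B) permeability was measured in RRCK cells, a Madin–Darby canine kidney subline isolated for low transporter activity. It estimates intrinsic passive permeability.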

Homo sapiens = species: Homo sapiens; assay: Selectivity for human gamma-seretase over notch signalling protein
P-gp = assay: Efflux ratio of apparent permeability from basal to apical side to apical to basal side of MDCK cells expressing human P-gp; type: ADME, cell-based, Canis lupus familiaris; settings: dog, MDCK-MDR1
How it was run: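 Monolayers were MDCK cells transfected with the human P-glycoprotein (MDR1) gene. Permeability was measured basolateral-to-apical and apical-to-basolateral, and the BA/AB ratio was reported.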

[2] = Kinetic solubility of the solubility of the compound at pH 6.5; type: physicochemical; settings: buffer, read-out: Kinetic_solubility
How it was run: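 Kinetic solubility was measured in aqueous buffer at pH 6.5.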

IC50 (Gamma-secretase)	Papp A→B [1]	Selectivity Index (Homo sapiens)	efflux ratio (P-gp)	solubility kinetic [2]	Papp ([1]; mdckii-le)	SMILES
12.3 nM	14.1 ×10⁻⁶ cm/s	–	–	–	–	NC(=O)[C@@H](CCC(F)(F)F)N(C[C@H]1C[C@@H](c2ncon2)C1)S(=O)(=O)c1ccc(Cl)cc1
1.04 nM	19.7 ×10⁻⁶ cm/s	570	2.05	44.5 µM (≈ 20.5 µg/mL)	–	N#Cc1ccc(CN([C@H](CCC(F)(F)F)C(N)=O)S(=O)(=O)c2ccc(Cl)cc2)cc1
9.6 nM	29.9 ×10⁻⁶ cm/s	–	–	–	–	N#CC1(CN([C@H](CCC(F)(F)F)C(N)=O)S(=O)(=O)c2ccc(Cl)cc2)CC1
7.47 nM	25.7 ×10⁻⁶ cm/s	–	–	–	–	C[C@]1(C#N)C[C@@H](CN([C@H](CCC(F)(F)F)C(N)=O)S(=O)(=O)c2ccc(Cl)cc2)C1
45.5 nM	16.4 ×10⁻⁶ cm/s	–	–	–	–	NC(=O)[C@@H](CCC(F)(F)F)N(CC1(c2ncon2)CC1)S(=O)(=O)c1ccc(Cl)cc1
87.1 nM	27.6 ×10⁻⁶ cm/s	–	–	–	–	N#CCCCN([C@H](CCC(F)(F)F)C(N)=O)S(=O)(=O)c1ccc(Cl)cc1
4.11 nM	–	–	–	–	14.6 ×10⁻⁶ cm/s	N#C[C@H]1CC[C@H](CN([C@H](CCC(F)(F)F)C(N)=O)S(=O)(=O)c2ccc(Cl)cc2)CC1 (stereo in doubt; 20)
0.99 nM	30.2 ×10⁻⁶ cm/s	467	2.04	272 µM (≈ 122 µg/mL)	–	N#CC12CC(CN([C@H](CCC(F)(F)F)C(N)=O)S(=O)(=O)c3ccc(Cl)cc3)(C1)C2
4.77 nM	24.1 ×10⁻⁶ cm/s	–	–	–	–	N#C[C@H]1C[C@@H](CN([C@H](CCC(F)(F)F)C(N)=O)S(=O)(=O)c2ccc(Cl)cc2)C1
22.5 nM	10.2 ×10⁻⁶ cm/s	–	–	–	–	N#CCCN([C@H](CCC(F)(F)F)C(N)=O)S(=O)(=O)c1ccc(Cl)cc1
